Assays:
[1] = Reversal of multidrug resistance in human 2780AD cells assessed as accumulation of calcein at 0.25 ug/mL after 15 mins by fluorescence technique relative to verapamil; format: functional, A2780 ADR
Procedure, shortened: (§1)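 Same 2780AD set-up: 24 h pre-culture, then a 15 min compound pre-exposure (DMSO/PBS(-) dilution), calcein AM added (1 µM in PBS(-) as added) for 60 min, cold PBS(-) washes, and a calcein fluorescence read. Accumulation is expressed relative to that obtained with verapamil at the same concentration, mean of triplicates.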

[2] = Reversal of multidrug resistance in human 2780AD cells assessed as accumulation of calcein at 2.5 ug/mL after 15 mins by fluorescence technique relative to verapamil; format: functional, A2780 ADR; procedure, shortened: as §1
HepG2 = experiment: Growth inhibition of human HepG2 cells after 48 hrs by WST8 assay; format: functional, cell-based; settings: HepG2, 48 h
Procedure, shortened: (§2)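 Cells seeded at ca. 5000 per well, held 24 h at 37 °C in 5% CO2, then exposed 48 h to samples dissolved in DMSO. Media with 10% FBS: WI-38 in Eagle's MEM, VA-13 in RITC 80-7, HepG2 in D-MEM. WST-8 formazan read at 450 nm. Viability is background-corrected versus control, IC50 is taken from viability–concentration plots, and values are means of three independent experiments.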

WI-38 VA13 = experiment: Growth inhibition of human VA13 cells after 48 hrs by WST8 assay; format: functional, cell-based; settings: WI-38 VA13, 48 h; procedure, shortened: as §2
[3] = Reversal of multidrug resistance in human 2780AD cells assessed as accumulation of calcein at 25 ug/mL after 15 mins by fluorescence technique relative to verapamil; format: functional, A2780 ADR; procedure, shortened: as §1
[4] = Reversal of multidrug resistance in human 2780AD cells assessed as accumulation of calcein at 2.5 ug/mL after 15 mins by fluorescence technique relative to control; format: functional, A2780 ADR
Procedure, shortened: (§3)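 MDR ovarian 2780AD cells (RPMI-1640, 10% FBS), ca. 1 × 10^5 per well, held 24 h at 37 °C in 5% CO2. Compounds in DMSO diluted with PBS(-) were added 15 min before calcein AM (1 µM in PBS(-) as added), incubated 60 min, then washed with cold PBS(-). Calcein fluorescence is given as a percentage of untreated control, mean of triplicates.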

[5] = Growth inhibition of human WI38 cells after 48 hrs by WST8 assay; format: cell-based; settings: WI-38, 48 h; procedure, shortened: as §2
[6] = Reversal of multidrug resistance in human 2780AD cells assessed as accumulation of calcein at 25 ug/mL after 15 mins by fluorescence technique relative to control; format: functional, A2780 ADR; procedure, shortened: as §3
[7] = Reversal of multidrug resistance in human 2780AD cells assessed as accumulation of calcein at 0.25 ug/mL after 15 mins by fluorescence technique relative to control; format: functional, A2780 ADR; procedure, shortened: as §3

Structure (SMILES)	IC50 (HepG2)	Activity [1]	Activity [2]	IC50 (WI-38 VA13)	Activity [3]	Activity [4]	IC50 [5]	Activity [6]	Activity [7]
CC(=O)O[C@H]1C(=O)[C@@]2(C)[C@H]([C@H](OC(=O)c3ccccc3)[C@]3(O)C[C@H](OC(=O)[C@H](O)[C@@H](NC(=O)c4ccccc4)c4ccccc4)C(C)=C1C3(C)C)[C@]1(OC(C)=O)CO[C@@H]1C[C@@H]2O [PACLITAXEL]	6.9 µM			0.0043 µM			0.034 µM		
COc1cc(C[C@@H]2C(=O)OC[C@H]2Cc2ccc3c(c2)OCO3)cc(OC)c1O	> 260 µM	90%	97%	183 µM	96%	94%	> 259 µM	127%	93%
COc1cc(C[C@H](COC(C)=O)[C@@H](COC(C)=O)Cc2cc(OC)c3c(c2)OCO3)cc2c1OCO2	> 199 µM			> 199 µM			> 199 µM		
COc1cc(C[C@@H](CO)[C@H](CO)Cc2cc(OC)c3c(c2)OCO3)cc2c1OCO2	151 µM	93%	107%	219 µM	91%	103%	185 µM	121%	97%
COc1ccc(CCN(C)CCCC(C#N)(c2ccc(OC)c(OC)c2)C(C)C)cc1OC (centres undefined) [VERAPAMIL]						106%		144%	104%
COc1cc(C[C@@H]2C(=O)OC[C@H]2Cc2cc(OC)c3c(c2)OCO3)ccc1O	200 µM	74%	89%	210 µM	64%	86%	> 259 µM	85%	77%
COc1cc(C[C@@H]2COC(=O)[C@H]2Cc2ccc3c(c2)OCO3)cc2c1OCO2	> 260 µM	102%	70%	> 260 µM	67%	74%	> 260 µM	96%	91%
COc1cc(C[C@@H]2COC(=O)[C@H]2Cc2cc(OC)c3c(c2)OCO3)cc2c1OCO2	208 µM	104%	86%	130 µM	81%	91%	> 241 µM	116%	93%
COc1cc(C[C@@H]2C(=O)OC[C@H]2Cc2ccc3c(c2)OCO3)cc2c1OCO2	26.4 µM	90%	103%	23.2 µM	86%	109%	> 260 µM	124%	80%
COc1cccc2c1C(=O)c1c(O)c3c(c(O)c1C2=O)C[C@@](O)(C(=O)CO)C[C@@H]3O[C@H]1C[C@H](N)[C@H](O)[C@H](C)O1 [DOXORUBICIN]	0.69 µM			0.22 µM			0.38 µM		

The next lines start with results.

IC50 (HepG2)	Structure (SMILES)	Activity [1]	Activity [2]	IC50 (WI-38 VA13)	Activity [3]	Activity [4]	IC50 [5]	Activity [6]	Activity [7]
204 µM	COc1cc(C[C@@H]2C(=O)OC[C@H]2Cc2cc(OC)c3c(c2)OCO3)cc(OC)c1O	83%	94%	130 µM	97%	91%	195 µM	129%	86%
42.8 µM	COc1cc(C[C@@H]2C(=O)OC[C@H]2Cc2cc(OC)c3c(c2)OCO3)cc(OC)c1OC	92%	102%	118 µM	116%	99%	> 232 µM	155%	96%
198 µM	COc1cc(/C=C2/C(=O)OC[C@H]2Cc2cc(OC)c3c(c2)OCO3)cc(OC)c1O	87%	93%	157 µM	86%	90%	241 µM	114%	90%
162 µM	COc1cc(C[C@@H]2C(=O)OC[C@H]2Cc2cc(OC)c3c(c2)OCO3)cc(O)c1O	110%	86%	181 µM	84%	91%	141 µM	120%	98%
185 µM	COc1cc(C(=O)[C@@H]2C(=O)OC[C@H]2Cc2cc(OC)c3c(c2)OCO3)cc(OC)c1O			127 µM			172 µM		
> 231 µM	COc1cc([C@@H](O)[C@H]2C(=O)OC[C@@H]2Cc2cc(OC)c3c(c2)OCO3)cc(OC)c1O	88%	96%	229 µM	78%	93%	> 231 µM	104%	91%
